According to ChEMBL document CHEMBL1155077, “Kinesin spindle protein (KSP) inhibitors. 9. Discovery of (2S)-4-(2,5-difluorophenyl)-n-[(3R,4S)-3-fluoro-1-methylpiperidin-4-yl]-2-(hydroxymethyl)-N-methyl-2-phenyl-2,5-dihydro-1H-pyrrole-1-carboxamide (MK-0731) for the treatment of taxane-refractory cancer” (J Med Chem, 2008):
Activity calls are given as the source filed them. No cut-off for these calls is given here.

Assays:
[1] = Volume of distribution at steady state in rat at 1 mg/kg, iv; type: ADME, organism-based; set-up: dose 1 mg/kg, route intravenous; settings: in vivo, read-out: Vdss
[2] = target: T1, Kinesin-like protein KIF2C (Homo sapiens, UniProt Q99661); assay: Inhibition of cloned human MCAK
T1 sequence (Q99661 whole entry): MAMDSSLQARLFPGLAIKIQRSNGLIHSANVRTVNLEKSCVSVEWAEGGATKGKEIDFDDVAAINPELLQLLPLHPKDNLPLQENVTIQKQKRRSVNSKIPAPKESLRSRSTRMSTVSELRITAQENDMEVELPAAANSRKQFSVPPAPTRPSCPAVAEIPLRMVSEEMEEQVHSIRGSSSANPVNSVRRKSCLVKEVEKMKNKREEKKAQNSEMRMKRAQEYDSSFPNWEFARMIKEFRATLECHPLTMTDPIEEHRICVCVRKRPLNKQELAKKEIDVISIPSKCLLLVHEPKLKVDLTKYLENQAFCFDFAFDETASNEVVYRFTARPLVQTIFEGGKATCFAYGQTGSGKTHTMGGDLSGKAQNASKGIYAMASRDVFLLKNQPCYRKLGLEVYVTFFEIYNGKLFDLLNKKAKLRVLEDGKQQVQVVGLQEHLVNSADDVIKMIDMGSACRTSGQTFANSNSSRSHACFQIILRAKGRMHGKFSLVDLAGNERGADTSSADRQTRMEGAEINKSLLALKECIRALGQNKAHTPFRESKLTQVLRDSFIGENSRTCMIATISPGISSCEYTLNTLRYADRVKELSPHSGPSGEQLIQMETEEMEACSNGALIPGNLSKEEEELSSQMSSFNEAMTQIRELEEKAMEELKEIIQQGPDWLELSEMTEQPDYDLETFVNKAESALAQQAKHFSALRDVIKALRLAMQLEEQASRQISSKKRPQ

[3] = Volume of distribution at steady state in rhesus monkey at 0.4 mg/kg, iv; type: ADME, organism-based, Macaca mulatta; set-up: dose 0.4 mg/kg, route intravenous; settings: in vivo, read-out: Vdss
[4] = Half life in rhesus monkey at 0.4 mg/kg, iv; type: ADME, organism-based, Macaca mulatta; set-up: dose 0.4 mg/kg, route intravenous; settings: in vivo
KB-v [5] = assay: Inhibition of tumor growth in human KB-v cells expressing MDR1 xenografted clr:NU/NU-nuBR mouse assessed as change in tumor volume at 40 mg/kg, sc administered qd x 1 dosing schedule relative to control
[6] = target: Voltage-gated inwardly rectifying potassium channel KCNH2 (Homo sapiens, UniProt Q12809)
Chain of Voltage-gated inwardly rectifying potassium channel KCNH2 (Q12809 whole entry): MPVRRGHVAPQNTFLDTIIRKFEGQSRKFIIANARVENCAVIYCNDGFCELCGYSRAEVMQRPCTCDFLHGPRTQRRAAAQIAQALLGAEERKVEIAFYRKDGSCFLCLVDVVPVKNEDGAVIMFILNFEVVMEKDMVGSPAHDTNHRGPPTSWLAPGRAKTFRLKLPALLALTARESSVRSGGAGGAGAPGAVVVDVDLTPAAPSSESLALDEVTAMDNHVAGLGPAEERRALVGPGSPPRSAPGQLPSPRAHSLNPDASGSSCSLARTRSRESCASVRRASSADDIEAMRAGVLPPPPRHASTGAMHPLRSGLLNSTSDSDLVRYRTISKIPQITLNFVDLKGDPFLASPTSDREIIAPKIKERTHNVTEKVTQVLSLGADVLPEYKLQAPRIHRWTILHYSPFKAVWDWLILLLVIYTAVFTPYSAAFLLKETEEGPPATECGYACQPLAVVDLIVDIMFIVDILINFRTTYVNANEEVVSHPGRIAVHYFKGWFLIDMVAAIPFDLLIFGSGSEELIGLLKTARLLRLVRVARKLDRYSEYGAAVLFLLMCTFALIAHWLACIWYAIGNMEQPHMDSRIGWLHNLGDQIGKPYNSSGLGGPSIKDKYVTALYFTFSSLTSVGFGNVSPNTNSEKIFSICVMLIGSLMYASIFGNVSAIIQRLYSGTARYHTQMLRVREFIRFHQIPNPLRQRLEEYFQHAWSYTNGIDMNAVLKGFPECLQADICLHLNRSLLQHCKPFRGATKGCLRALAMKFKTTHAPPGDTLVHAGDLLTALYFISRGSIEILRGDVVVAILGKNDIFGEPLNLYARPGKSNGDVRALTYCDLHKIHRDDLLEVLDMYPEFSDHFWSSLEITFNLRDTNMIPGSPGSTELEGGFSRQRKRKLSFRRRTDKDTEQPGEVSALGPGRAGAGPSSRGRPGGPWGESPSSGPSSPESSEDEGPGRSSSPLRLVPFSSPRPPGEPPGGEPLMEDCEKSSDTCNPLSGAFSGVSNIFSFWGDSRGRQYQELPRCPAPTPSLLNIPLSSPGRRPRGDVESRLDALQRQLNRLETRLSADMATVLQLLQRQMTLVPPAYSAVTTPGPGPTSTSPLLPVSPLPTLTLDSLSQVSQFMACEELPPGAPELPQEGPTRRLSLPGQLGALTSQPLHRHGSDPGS

[7] = Effect on […] formation in human […] cells assessed as mitotic spindles at 50 nM after 16 hrs by fluorescence microscopy; type: functional
Summary of the method: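 A2780 cells grown in slide chambers, exposed 16 h to 5 or 50 nM compound or 0.1% DMSO. Fixed/permeabilized in PIPES buffer pH 6.8 with Triton X-100 and 4% formaldehyde, blocked with 2% BSA, stained with anti-α-tubulin (DM1, 12 h 4 °C), FITC secondary and Hoechst 33342; spindles viewed by fluorescence microscopy.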

KB-v [8] = assay: Inhibition of tumor growth in human KB-v cells expressing MDR1 xenografted clr:NU/NU-nuBR mouse assessed as change in tumor volume at 20 mg/kg, ip administered qd x 5 dosing schedule relative to control; type: functional, organism-based; set-up: dose 20 mg/kg
Summary of the method: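 Nude mice bearing contralateral sc KB-3-1 (2.5 million) and KB-v-1 (9 million) flank tumors, 250-500 mm³ at day 13-14, groups of 10-12. Paclitaxel 20 mg/kg/day ip in ethanol/Cremophor/saline (10:10:80), qd × 5. Volumes by calipers, (W² × L)/2, change from initial; % T/C versus control.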

A2780 [9] = assay: Induction of mitotic arrest in human A2780 cells […] clr:NU/NU-nuBR mouse assessed as minimum plasma concentration required to induce maximum mitotic arrest after 22 hrs; type: functional
[10] = target: T2, Kinesin-like protein KIF23 (Homo sapiens, UniProt Q02241); assay: Inhibition of cloned human MKLP1
T2 sequence (Q02241 whole entry): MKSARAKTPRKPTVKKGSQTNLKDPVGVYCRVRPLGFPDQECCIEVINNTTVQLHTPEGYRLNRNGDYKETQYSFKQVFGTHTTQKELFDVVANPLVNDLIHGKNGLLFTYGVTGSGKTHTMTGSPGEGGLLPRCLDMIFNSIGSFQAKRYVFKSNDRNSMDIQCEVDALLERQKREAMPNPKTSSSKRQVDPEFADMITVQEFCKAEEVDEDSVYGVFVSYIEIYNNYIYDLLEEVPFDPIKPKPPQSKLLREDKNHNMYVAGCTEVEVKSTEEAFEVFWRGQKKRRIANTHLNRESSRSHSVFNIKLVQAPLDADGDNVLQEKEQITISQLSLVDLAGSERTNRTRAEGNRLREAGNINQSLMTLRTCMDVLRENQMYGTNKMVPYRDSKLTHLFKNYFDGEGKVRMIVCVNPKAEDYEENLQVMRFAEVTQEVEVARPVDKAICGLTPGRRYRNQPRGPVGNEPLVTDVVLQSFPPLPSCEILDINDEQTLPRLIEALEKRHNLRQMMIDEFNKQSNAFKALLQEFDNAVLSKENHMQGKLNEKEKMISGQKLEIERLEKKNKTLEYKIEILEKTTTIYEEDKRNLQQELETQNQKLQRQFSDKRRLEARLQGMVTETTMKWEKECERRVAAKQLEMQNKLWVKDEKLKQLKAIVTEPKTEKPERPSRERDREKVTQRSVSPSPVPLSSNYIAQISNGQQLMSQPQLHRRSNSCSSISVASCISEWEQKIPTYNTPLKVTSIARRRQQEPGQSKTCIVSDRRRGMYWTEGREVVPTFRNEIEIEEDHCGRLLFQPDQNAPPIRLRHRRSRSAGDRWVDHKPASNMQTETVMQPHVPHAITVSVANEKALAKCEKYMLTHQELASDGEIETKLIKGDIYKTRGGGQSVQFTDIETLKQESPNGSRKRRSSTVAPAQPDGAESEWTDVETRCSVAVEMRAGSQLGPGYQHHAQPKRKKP

[11] = Clearance in dog at 0.4 mg/kg, iv; type: ADME, organism-based, Canis lupus familiaris; set-up: dose 0.4 mg/kg, route intravenous; settings: in vivo
A2780 [12] = assay: Inhibition of tumor growth in human A2780 cells xenografted clr:NU/NU-nuBR mouse assessed as change in tumor volume at 100 mg/kg, sc administered q4d x 3 dosing schedule

With `CN1CC[C@H](N(C)C(=O)N2CC(c3cc(F)ccc3F)=C[C@@]2(CO)c2ccccc2)[C@H](F)C1` the Vd [1] was 3 L/kg, the IC50 [2] was greater than 50 µM and the Vd [3] was 2.3 L/kg. For the same molecule, the half-life [4] was 1 h, the Activity (KB-v [5]) was “Active” and the IC50 [6] was 20.5 µM. For the same molecule, the Activity [7] was 90%, the Activity (KB-v [8]) was “inactive” and the EC90 (A2780 [9]) was 0.094 µM. The IC50 [10] was greater than 50 µM, the clearance [11] was 15.1 mL/min/kg and the Activity (A2780 [12]) was “Active”.
